Source: ChEMBL document CHEMBL4706565, “Anti-glioma effects of 2-aminothiophene-3-carboxamide derivatives, ANO1 channel blockers” (Eur J Med Chem, 2020)
Active and inactive are the calls of the source. The rule behind the calls is not given here.

Key:
[1] = tested on: U-251; assay: Synergistic antiproliferative activity against human U251 cells assessed as combination index at compound:temozolomide concentration ratio of 1:1 in presence of temozolomide by Chou-Talalay method; format: functional
In short: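 U251 proliferation measured with CellTiter-Glo across full titrations of an ANO1 inhibitor combined with temozolomide. Combination index calculated by the Chou-Talalay method.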

[2] = tested on: U-251; assay: Inhibition of colony formation in human U251 cells at 10 uM incubated for 14 days by crystal violet dye based assay; format: functional; details: U-251, 336 h, time 14 day
In short: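 Colonies stained 24 h with crystal violet in methanol/formaldehyde/PBS, washed, extracted with 10% acetic acid and read at A570 nm. Compared against DMSO control.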

[3] = tested on: U-251; assay: Antiproliferative activity against human U251 cells overexpressing ANO1 assessed as reduction in cell viability in presence of temozolomide measured after 72 hrs by Celltiter-glo assay; format: functional
[4] = target: T1, Anoctamin-1 (Mus musculus) (UniProt Q8BHY3); assay: Reversible inhibition of GFP-fused mouse ANO1 channel expressed in HEK293A cells assessed as channel current amplitude at 10 uM at membrane potential of +80 mV measured after drug wash-out by patch clamp electrophysiology assay; format: cell-based; parameters: scale not given: the % may be the effect or the level left; details: HEK293-A
T1 sequence (whole entry): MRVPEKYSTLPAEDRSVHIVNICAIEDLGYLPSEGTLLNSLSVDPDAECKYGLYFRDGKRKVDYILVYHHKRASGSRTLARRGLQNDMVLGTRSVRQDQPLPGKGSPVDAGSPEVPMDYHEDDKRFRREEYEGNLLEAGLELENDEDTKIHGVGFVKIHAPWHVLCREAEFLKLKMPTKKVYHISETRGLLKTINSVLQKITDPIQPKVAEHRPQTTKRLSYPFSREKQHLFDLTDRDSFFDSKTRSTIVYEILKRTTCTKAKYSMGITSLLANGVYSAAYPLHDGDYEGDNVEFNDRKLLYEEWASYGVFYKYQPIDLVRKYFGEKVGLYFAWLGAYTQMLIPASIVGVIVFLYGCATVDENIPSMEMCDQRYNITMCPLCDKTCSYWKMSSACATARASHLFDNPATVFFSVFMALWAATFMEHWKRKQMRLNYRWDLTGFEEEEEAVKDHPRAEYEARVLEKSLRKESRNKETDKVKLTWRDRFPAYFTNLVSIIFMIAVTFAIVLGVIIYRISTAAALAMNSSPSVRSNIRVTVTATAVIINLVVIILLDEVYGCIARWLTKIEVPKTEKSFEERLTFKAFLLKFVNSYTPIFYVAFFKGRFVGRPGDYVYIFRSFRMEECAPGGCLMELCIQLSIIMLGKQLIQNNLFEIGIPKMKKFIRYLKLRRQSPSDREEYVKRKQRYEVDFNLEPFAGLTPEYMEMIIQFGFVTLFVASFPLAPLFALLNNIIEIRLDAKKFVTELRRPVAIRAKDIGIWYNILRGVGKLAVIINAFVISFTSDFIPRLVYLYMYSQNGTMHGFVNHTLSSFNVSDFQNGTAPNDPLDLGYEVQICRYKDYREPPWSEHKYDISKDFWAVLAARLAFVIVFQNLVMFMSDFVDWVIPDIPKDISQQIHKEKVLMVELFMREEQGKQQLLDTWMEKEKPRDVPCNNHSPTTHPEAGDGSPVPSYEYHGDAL
In short: (§1)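 Whole-cell recording at room temperature in HEK293A cells transfected with GFP-mANO1, GFP-mANO2 or GFP-mTTYH1. 1 s ramps from +80 to -80 mV, holding potential -10 mV. For ANO1/ANO2: pipette CsCl 146 mM with Ca-EGTA-NMDG, pH 7.3; bath NaCl-based, pH 7.3. For TTYH1: Tris-aspartate pipette (pH 7.2) and Tris-HCl bath (pH 7.4), with […] and BaCl2 added to block K+ channels, and hypotonic (220 mOsm/kg) bath. Washout recordings assessed reversibility.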

[5] = target: T2, Anoctamin-2 (Mus musculus, UniProt Q8CFW1); assay: Inhibition of GFP-fused mouse ANO2 channel expressed in HEK293A cells assessed as inhibition of channel current amplitude at membrane potential of +80 mV by patch clamp electrophysiology assay; format: cell-based, HEK293-A; in short: as §1
T2 sequence (Q8CFW1 whole entry): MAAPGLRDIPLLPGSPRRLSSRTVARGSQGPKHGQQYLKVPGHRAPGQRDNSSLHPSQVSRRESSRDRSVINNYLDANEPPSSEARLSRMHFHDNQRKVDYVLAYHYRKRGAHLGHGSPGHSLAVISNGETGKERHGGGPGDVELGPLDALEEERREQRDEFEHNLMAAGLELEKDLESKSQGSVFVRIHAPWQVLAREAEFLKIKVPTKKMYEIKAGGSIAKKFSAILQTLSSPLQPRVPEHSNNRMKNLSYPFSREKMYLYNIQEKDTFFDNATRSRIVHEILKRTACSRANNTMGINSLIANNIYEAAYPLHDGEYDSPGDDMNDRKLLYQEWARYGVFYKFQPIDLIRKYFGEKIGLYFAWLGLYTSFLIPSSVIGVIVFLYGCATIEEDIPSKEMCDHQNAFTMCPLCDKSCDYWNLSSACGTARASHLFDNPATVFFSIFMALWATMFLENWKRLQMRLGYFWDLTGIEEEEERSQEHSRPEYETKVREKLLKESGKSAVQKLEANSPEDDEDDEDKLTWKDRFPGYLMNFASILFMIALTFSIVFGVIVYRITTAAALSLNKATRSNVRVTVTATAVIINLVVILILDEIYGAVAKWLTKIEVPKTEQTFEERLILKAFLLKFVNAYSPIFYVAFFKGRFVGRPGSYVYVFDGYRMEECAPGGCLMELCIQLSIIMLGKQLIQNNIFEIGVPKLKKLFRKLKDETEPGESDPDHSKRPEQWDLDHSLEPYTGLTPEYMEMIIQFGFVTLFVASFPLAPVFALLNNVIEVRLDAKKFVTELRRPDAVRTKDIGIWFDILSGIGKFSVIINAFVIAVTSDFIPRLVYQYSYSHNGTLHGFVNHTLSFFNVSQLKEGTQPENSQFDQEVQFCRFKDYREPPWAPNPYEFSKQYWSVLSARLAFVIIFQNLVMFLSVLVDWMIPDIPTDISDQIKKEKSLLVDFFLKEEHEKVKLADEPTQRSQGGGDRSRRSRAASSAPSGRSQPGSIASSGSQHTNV

[6] = tested on: U-251; assay: Inhibition of cell migration in human U251 cells at 10 uM incubated for 18 hrs by wound healing assay; format: functional
In short: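 U251 monolayer, 2.0×10^5 cells/well, plated overnight, then scratched and washed with PBS. Wound area imaged before and after incubation; migration ratio taken from migrated area. One-way ANOVA.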

[7] = target: T1, Anoctamin-1 (Mus musculus); assay: Irreversible inhibition of GFP-fused mouse ANO1 channel expressed in HEK293A cells assessed as inhibition of channel current amplitude at 10 uM at membrane potential of +80 mV measured after drug wash-out by patch clamp electrophysiology assay; format: cell-based; details: HEK293-A; in short: as §1

GI50 [3] [µM]	Activity [4] [%]	IC50 [5] [µM]	inhibition [7]	SMILES	CI [1]	inhibition at 10 µM [2] [%]	inhibition at 10 µM [6] [%]	inhibition [6]
5.32	85.8	15.4	–	CC(C)(C)C(=O)Nc1sc2c(c1C(N)=O)CCC(C(C)(C)C)C2 (stereo not given)	0.63	96.6	90	–
–	–	7.43	Active	NC(=O)c1c(NC(=S)NC(=O)c2ccc(Cl)cc2)sc2c1CCC2	–	96.4	–	Active
